Test results published in ChEMBL document CHEMBL1124606, “Benzo- and pyrido-1,4-oxazepin-5-ones and -thiones: synthesis and structure-activity relationships of a new series of H1 antihistamines” (1989).

Columns and labels:
Cavia porcellus [1] = experiment: Histamine induced lethality, at 60-min pretreatment time when 1 mg/kg compound was administered perorally in guinea pigs; assay type: functional; conditions: route oral
Cavia porcellus [2] = experiment: Histamine induced lethality, at 60-min pretreatment time when 3 mg/kg compound was administered perorally in guinea pigs; assay type: functional; conditions: route oral
Cavia porcellus [3] = experiment: Histamine induced lethality, at 60-min pretreatment time when 0.3 mg/kg compound was administered perorally in guinea pigs; assay type: functional; conditions: route oral
[4] = biological target: Histamine H1 receptor (Cavia porcellus) (UniProt P31389); experiment: Histamine induced lethality, at 60-min pretreatment time of 0.1 mg/kg p.o. in guinea pigs.; assay type: functional, organism-based; set-up: dose 0.1 mg/kg; conditions: at 0.1 mg/kg
Cavia porcellus [5] = species: Cavia porcellus; experiment: Effective dose that protects guinea pigs against histamine induced lethality, at 1 hour pretreatment time; assay type: functional
Summary of the method: (§1)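 Survival at 24 h after challenge was scored as protection. Groups of 5–10 animals per treatment; ED50 was calculated by the Litchfield–Wilcoxon method or by computer probit analysis.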

Cavia porcellus [6] = species: Cavia porcellus; experiment: Effective dose that protects guinea pigs against histamine induced lethality at 6 hours pretreatment time; assay type: functional; summary of the method: as §1
Cavia porcellus [7] = experiment: Histamine induced lethality, at 30-min pretreatment time when 30 mg/kg compound was administered intra peritoneally in guinea pigs; assay type: functional
Cavia porcellus [8] = experiment: Histamine induced lethality, at 60-min pretreatment time when 30 mg/kg compound was administered perorally in guinea pigs; assay type: functional; conditions: route oral
[9] = biological target: Histamine H1 receptor (Cavia porcellus) (UniProt P31389); experiment: Histamine induced lethality, at 30-min pretreatment time of 3 mg/kg i.p. in guinea pigs.; assay type: functional, organism-based; set-up: dose 3 mg/kg; conditions: at 3 mg/kg
Felis catus [10] = experiment: The compound dose required for 50% block of H1 histamine activity, when administarted intra venously in cats; assay type: functional
Summary of the method: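 Cats given test compound iv (0.001-20 mg/kg), with blood pressure recorded continuously. Histamine 0.5 μg/kg iv was given to induce hypotension, before and 5, 10 and 20 min after each dose. The antihistaminic dose was the one inhibiting the histamine response by >50%. Values are mean ± SD over the number of experiments per compound.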

Felis catus [11] = experiment: The compound dose required to elicit marked cortical slowing and spindling, when administarted intra venously in cats; assay type: functional
Summary of the method: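 Cats given test compound iv (0.001-20 mg/kg), with spontaneous EEG inspected after each dose for cortical slowing, synchrony and spindle-type activity. The sedative dose was the one producing marked slowing and spindling (synchrony). Values are mean ± SD over the number of experiments per compound.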

Histamine H1 receptor (Cavia porcellus), sequence (P31389 whole entry): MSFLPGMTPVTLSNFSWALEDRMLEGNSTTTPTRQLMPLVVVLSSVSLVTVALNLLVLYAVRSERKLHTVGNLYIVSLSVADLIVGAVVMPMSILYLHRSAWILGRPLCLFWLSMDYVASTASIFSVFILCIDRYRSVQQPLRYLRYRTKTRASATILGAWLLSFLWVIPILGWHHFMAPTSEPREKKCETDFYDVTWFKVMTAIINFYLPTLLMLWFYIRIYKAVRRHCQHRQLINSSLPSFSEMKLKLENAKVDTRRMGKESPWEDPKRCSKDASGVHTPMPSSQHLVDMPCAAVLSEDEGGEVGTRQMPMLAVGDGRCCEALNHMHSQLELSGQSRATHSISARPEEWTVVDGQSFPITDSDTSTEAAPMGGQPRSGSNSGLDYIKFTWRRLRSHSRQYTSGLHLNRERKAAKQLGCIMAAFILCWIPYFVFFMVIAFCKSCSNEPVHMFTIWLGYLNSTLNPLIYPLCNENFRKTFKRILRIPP

CN(C)CCC1CN(C)C(=S)c2cc(N)ccc2O1 (stereo not drawn)
survival at 1 mg/kg (Cavia porcellus [1]): 0%
survival at 3 mg/kg (Cavia porcellus [2]): 100%

Cc1nc2c(cc1Cl)C(=S)N(C)CC(CCN(C)C)O2 (stereo not drawn)
survival at 0.3 mg/kg (Cavia porcellus [3]): 67%
Survival [4]: 67%

CC(=O)Nc1ccc2c(c1)C(=S)N(C)CC(CCN(C)C)O2 (stereo not drawn)
survival at 3 mg/kg (Cavia porcellus [2]): 100%
survival at 0.3 mg/kg (Cavia porcellus [3]): 0%

CN1CC(CCN2CCC2)Oc2ncc(Br)cc2C1=S (stereo not drawn)
ED50 (Cavia porcellus [5]): 0.09 mg/kg
survival at 1 mg/kg (Cavia porcellus [1]): 60%
ED50 (Cavia porcellus [6]): 0.1 mg/kg
survival at 3 mg/kg (Cavia porcellus [2]): 100%
Survival [4]: 60%

CN1CC(CCNC2CCC2)Oc2ncccc2C1=S (stereo not drawn)
survival at 30 mg/kg (Cavia porcellus [7]): 0%

COc1ccc2c(c1)C(=S)N(C)CC(CCN(C)C)O2 (stereo not drawn)
survival at 3 mg/kg (Cavia porcellus [2]): 0%
survival at 30 mg/kg (Cavia porcellus [8]): 100%

CN(C)CCC1CN(C)C(=S)c2ccc(Cl)cc2O1 (stereo not drawn)
survival at 1 mg/kg (Cavia porcellus [1]): 0%
survival at 3 mg/kg (Cavia porcellus [2]): 100%
survival at 0.3 mg/kg (Cavia porcellus [3]): 0%
survival at 30 mg/kg (Cavia porcellus [8]): 100%

CN1CC(CCN)Oc2ncccc2C1=S (stereo not drawn)
survival at 30 mg/kg (Cavia porcellus [8]): 0%

CN(C)CCC1CN(C)C(=S)c2cc3ccccc3nc2O1 (stereo not drawn)
ED50 (Cavia porcellus [5]): 0.1 mg/kg
ED50 (Cavia porcellus [6]): 2.9 mg/kg
survival at 0.3 mg/kg (Cavia porcellus [3]): 100%
Survival [4]: 67%

CC(CN(C)C)C1CN(C)C(=S)c2cccnc2O1 (stereo not drawn)
survival at 30 mg/kg (Cavia porcellus [7]): 100%
Survival [9]: 0%

CN1CC(CCn2cccn2)Oc2ncccc2C1=S (stereo not drawn)
survival at 30 mg/kg (Cavia porcellus [7]): 33%

CN(C)CCC1CN(C)C(=S)c2cc(-c3ccccc3)cnc2O1 (stereo not drawn)
survival at 1 mg/kg (Cavia porcellus [1]): 100%
survival at 3 mg/kg (Cavia porcellus [2]): 100%
survival at 0.3 mg/kg (Cavia porcellus [3]): 0%

CN(C)CCC1CN(C)C(=S)c2cc(Br)ccc2O1 (stereo not drawn)
survival at 1 mg/kg (Cavia porcellus [1]): 0%
survival at 3 mg/kg (Cavia porcellus [2]): 67%
survival at 30 mg/kg (Cavia porcellus [8]): 100%

COc1ccc(CN(C)CCC2CN(C)C(=S)c3cccnc3O2)cc1 (stereo not drawn)
survival at 1 mg/kg (Cavia porcellus [1]): 0%
survival at 3 mg/kg (Cavia porcellus [2]): 67%

CN1CCN(CCC2CN(C)C(=S)c3cccnc3O2)CC1 (stereo not drawn)
survival at 30 mg/kg (Cavia porcellus [7]): 100%
Survival [9]: 0%

CC(CN(C)C)C1CN(C)C(=O)c2cccnc2O1 (stereo not drawn)
survival at 30 mg/kg (Cavia porcellus [7]): 67%
Survival [9]: 0%

CN1CC(CCN2CCOCC2)Oc2ccccc2C1=S (stereo not drawn)
survival at 30 mg/kg (Cavia porcellus [7]): 50%

CN1CC(CCN2CCC2)Oc2ccc(C(F)(F)F)cc2C1=S (stereo not drawn)
survival at 3 mg/kg (Cavia porcellus [2]): 33%
survival at 30 mg/kg (Cavia porcellus [8]): 100%

CCN(CC)CCC1CN(C)C(=S)c2cc(Cl)cnc2O1 (stereo not drawn)
ED50 (Cavia porcellus [5]): 0.39 mg/kg
survival at 3 mg/kg (Cavia porcellus [2]): 100%
survival at 0.3 mg/kg (Cavia porcellus [3]): 20%

CN(C)CCC1CN(C)C(=O)c2cnc3cc(C(F)(F)F)ccc3c2O1 (stereo not drawn)
survival at 30 mg/kg (Cavia porcellus [7]): 100%
Survival [9]: 0%

CN1CC(CC[N+](C)(C)C)Oc2ncccc2C1=S (stereo not drawn)
survival at 30 mg/kg (Cavia porcellus [7]): 100%
Survival [9]: 0%

COc1ccc(CCN2CCC(Nc3nc4ccccc4n3Cc3ccc(F)cc3)CC2)cc1 [ASTEMIZOLE]
Dose (Felis catus [10]): 0.43 mg/kg
Dose (Felis catus [11]): 8 mg/kg

Cc1nc2c(cc1Cl)C(=S)N(C)CC(CCN1CCC1)O2 (stereo not drawn)
survival at 0.3 mg/kg (Cavia porcellus [3]): 67%
Survival [4]: 67%

Cc1ccc2c(n1)OC(CCN(C)C)CN(C)C2=S (stereo not drawn)
ED50 (Cavia porcellus [5]): 0.06 mg/kg
ED50 (Cavia porcellus [6]): > 2 mg/kg
survival at 0.3 mg/kg (Cavia porcellus [3]): 100%
Survival [4]: 80%

CN(CCC1CN(C)C(=S)c2cccnc2O1)Cc1ccc(C(C)(C)C)cc1 (stereo not drawn)
survival at 1 mg/kg (Cavia porcellus [1]): 40%
survival at 3 mg/kg (Cavia porcellus [2]): 100%
survival at 0.3 mg/kg (Cavia porcellus [3]): 0%

CN1CC(CCN2CCC2)Oc2ccc(Cl)cc2C1=S (stereo not drawn)
ED50 (Cavia porcellus [5]): 0.12 mg/kg
survival at 0.3 mg/kg (Cavia porcellus [3]): 100%
Survival [4]: 40%

CN(C)CC1CN(C)C(=S)c2cccnc2O1 (stereo not drawn)
survival at 30 mg/kg (Cavia porcellus [7]): 0%

CN(C)CCCC1CN(C)C(=O)c2cccnc2O1 (stereo not drawn)
survival at 30 mg/kg (Cavia porcellus [7]): 100%
Survival [9]: 0%

CN(C)CCC1CN=C(S)c2cccnc2O1 (stereo not drawn)
survival at 1 mg/kg (Cavia porcellus [1]): 33%
survival at 3 mg/kg (Cavia porcellus [2]): 100%
survival at 0.3 mg/kg (Cavia porcellus [3]): 0%

CNCCC1CN(C)C(=S)c2cccnc2O1 (stereo not drawn)
Dose (Felis catus [11]): >20 mg/kg
survival at 3 mg/kg (Cavia porcellus [2]): 0%
survival at 30 mg/kg (Cavia porcellus [8]): 100%

CN(C)CCC1CN(C)C(=O)c2cc(Cl)ccc2O1 (stereo not drawn)
survival at 1 mg/kg (Cavia porcellus [1]): 33%
survival at 3 mg/kg (Cavia porcellus [2]): 40%
survival at 0.3 mg/kg (Cavia porcellus [3]): 0%

CN(C)CCC1CN(C)C(=O)c2ccccc2O1 (stereo not drawn)
survival at 30 mg/kg (Cavia porcellus [7]): 62%

CN1CC(CCn2ccnc2)Oc2ncccc2C1=S (stereo not drawn)
survival at 30 mg/kg (Cavia porcellus [7]): 100%
Survival [9]: 0%

CCN1CC(CCN(C)C)Oc2ncccc2C1=S (stereo not drawn)
survival at 1 mg/kg (Cavia porcellus [1]): 33%
survival at 3 mg/kg (Cavia porcellus [2]): 100%

CN1CC(CCCN)Oc2ncccc2C1=S (stereo not drawn)
survival at 30 mg/kg (Cavia porcellus [7]): 67%

CCCCN(CCCC)CCC1CN(C)C(=S)c2cccnc2O1 (stereo not drawn)
survival at 30 mg/kg (Cavia porcellus [7]): 100%
Survival [9]: 33%

CN(C)CCC1CN(C)C(=S)c2cc(Br)cnc2O1 (stereo not drawn)
ED50 (Cavia porcellus [5]): 0.05 mg/kg
ED50 (Cavia porcellus [6]): 2 mg/kg
Survival [4]: 100%

CN1CC(CCN2CCCC2)Oc2ncc(Cl)cc2C1=S (stereo not drawn)
ED50 (Cavia porcellus [5]): 0.12 mg/kg
survival at 0.3 mg/kg (Cavia porcellus [3]): 100%
Survival [4]: 40%
